This note sets out measurements from ChEMBL document CHEMBL3228031, “Prodrugs of 9-(beta-D-arabinofuranosyl)adenine 2. Synthesis and evaluation of a number of 2',3'- and 3',5'-di-O-acyl derivatives” (J Med Chem, 1979).

Structures are written as SMILES. In brackets after ≈: the same amount, converted by molar mass. Activity calls are given as the source filed them. The rule behind the calls is not given here. Some results are limits rather than exact numbers.

A short description of data set [1]: Aqueous solubility of the compound at pH 7. The class given is physicochemical.
In a further data set the target is T1, Adenosine deaminase (Bos taurus, UniProt P56658).
T1 sequence (P56658 whole entry): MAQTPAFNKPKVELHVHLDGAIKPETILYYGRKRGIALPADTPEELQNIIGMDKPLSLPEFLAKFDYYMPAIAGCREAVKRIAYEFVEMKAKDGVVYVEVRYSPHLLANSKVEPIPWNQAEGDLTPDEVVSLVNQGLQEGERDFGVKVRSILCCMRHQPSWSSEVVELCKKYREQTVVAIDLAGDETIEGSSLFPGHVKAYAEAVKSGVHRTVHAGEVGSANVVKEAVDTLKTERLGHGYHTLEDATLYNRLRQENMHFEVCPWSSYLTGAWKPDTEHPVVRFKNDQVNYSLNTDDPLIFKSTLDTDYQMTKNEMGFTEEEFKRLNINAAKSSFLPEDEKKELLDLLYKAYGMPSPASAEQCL
The data set can be described thus: Activity of calf mucosal adenosine deaminase assessed as enzyme-mediated drug metabolism by liquid chromatographic analysis. To be noted: cattle. Format: ADME. The method in brief: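 Drug exposed to the deaminase, with enzyme level also raised 10- and 100-fold. Reaction mixtures analysed by reverse-phase C18 LC (aqueous acetonitrile eluent, 254-nm UV detection) for unchanged substrate.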

Data set [2] concerns Human alphaherpesvirus 1. The data set can be described thus: Antiviral activity against Herpes simplex virus 1 assessed as plaque reduction at 1.75 x 10^-5 M by cell-based assay relative to control. Format: functional. The gist of the method:
(§1)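 HSV-1 plaque-reduction assay by the Hsiung–Melnick procedure. Challenge was 125-300 plaque-forming units. An ara-A control was run alongside each sample at the same molar concentration with an identical virus challenge. Data were confirmed by duplicate assay (±10%).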

In data set [3] the test system is Human alphaherpesvirus 1. The data set is described as follows: Antiviral activity against Herpes simplex virus 1 assessed as plaque reduction at 1.75 x 10^-5 M by cell-based assay relative to vidarabine. Format: functional. The gist of the method:
as §1

Data set [4] has as its system Human alphaherpesvirus 1. The data set can be described thus: Antiviral activity against Herpes simplex virus 1 assessed as plaque reduction at 5.47 x 10^-5 M by cell-based assay relative to vidarabine. The class given is functional. The method in brief: as §1
In data set [5] the test system is Human alphaherpesvirus 1. The data set is described as follows: Antiviral activity against Herpes simplex virus 1 assessed as plaque reduction at 0.18 x 10^-5 M by cell-based assay relative to control. The class given is functional. The method in brief:
as §1

Data set [6] has as its system Human alphaherpesvirus 1. The data set is described as follows: Antiviral activity against Herpes simplex virus 1 assessed as plaque reduction at 1.76 x 10^-5 M by cell-based assay relative to control. Format: functional. The method in brief: as §1
The test system of data set [7] is Human alphaherpesvirus 1. The data set is described as follows: Antiviral activity against Herpes simplex virus 1 assessed as plaque reduction at 0.18 x 10^-5 M by cell-based assay relative to vidarabine. The class given is functional. The method in brief: as §1
Data set [8] relates to Human alphaherpesvirus 1. The data set can be described thus: Antiviral activity against Herpes simplex virus 1 assessed as plaque reduction at 1.76 x 10^-5 M by cell-based assay relative to vidarabine. The class given is functional. The method in brief: as §1
In data set [9] the test system is Human alphaherpesvirus 1. The data set is described as follows: Antiviral activity against Herpes simplex virus 1 assessed as plaque reduction at 0.53 x 10^-5 M by cell-based assay relative to control. The class given is functional. Conditions: Human alphaherpesvirus 1, read-out: INH. The method in brief: as §1
Data set [10] relates to Human alphaherpesvirus 1. The data set is described as follows: Antiviral activity against Herpes simplex virus 1 assessed as plaque reduction at 1.71 x 10^-5 M by cell-based assay relative to vidarabine. The class given is functional. The method in brief: as §1
Data set [11] deals with Human alphaherpesvirus 1. The data set is described as follows: Antiviral activity against Herpes simplex virus 1 assessed as plaque reduction at 0.53 x 10^-5 M by cell-based assay relative to vidarabine. The class given is functional. The method in brief:
as §1

In data set [12] the test system is Human alphaherpesvirus 1. The data set can be described thus: Antiviral activity against Herpes simplex virus 1 assessed as plaque reduction at 0.54 x 10^-5 M by cell-based assay relative to vidarabine. Format: functional. The gist of the method: as §1
In data set [13] the test system is Human alphaherpesvirus 1. The data set can be described thus: Antiviral activity against Herpes simplex virus 1 assessed as plaque reduction at 1.83 x 10^-5 M by cell-based assay relative to control. The class given is functional. The gist of the method:
as §1

In data set [14] the test system is Human alphaherpesvirus 2. The data set can be described thus: Antiviral activity against Herpes simplex virus 2 Magill infected in guinea pig assessed as prevention of vaginal discharge at 3% compound concentration treated intravaginally bid for 4 days measured on day 16 post-infection. Format: functional, organism-based. The method in brief:
(§2)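 Animals were infected intravaginally with 1 × 10^2.82 PFU in 0.1 mL. Drug ointments were given intravaginally starting 4 h postinfection, then twice daily for 4 days, filling the vagina. Clinical signs were scored as animals positive/infected. Cure meant no symptoms, or symptoms healed by day 16 postinfection; it was reported as cured/infected.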

The subject of data set [15] is Human alphaherpesvirus 2. The data set can be described thus: Antiviral activity against Herpes simplex virus 2 Magill infected in guinea pig assessed as prevention of inflammation at 3% compound concentration treated intravaginally bid for 4 days measured on day 16 post-infection. Format: functional, organism-based. The method in brief: as §2
Data set [16] relates to Human alphaherpesvirus 2. The data set is described as follows: Antiviral activity against Herpes simplex virus 2 Magill infected in guinea pig assessed as prevention of vesiculation of labia and vulva at 3% compound concentration treated intravaginally bid for 4 days measured on day 16 post-infection. Format: functional, organism-based. The gist of the method: as §2
The test system of data set [17] is Human alphaherpesvirus 2. The data set can be described thus: Antiviral activity against Herpes simplex virus 2 Magill infected in guinea pig assessed as prevention of vulvo-vaginal swelling at 3% compound concentration treated intravaginally bid for 4 days measured on day 16 post-infection. The class given is functional, organism-based. The method in brief:
as §2

In data set [18] the test system is Human alphaherpesvirus 2. The data set can be described thus: Antiviral activity against Herpes simplex virus 2 Magill infected in guinea pig assessed as prevention of paralysis at 3% compound concentration treated intravaginally bid for 4 days measured on day 16 post-infection. Format: functional, organism-based. The method in brief:
as §2

Data set [19] deals with Human alphaherpesvirus 2. The data set is described as follows: Antiviral activity against Herpes simplex virus 2 Magill infected in guinea pig assessed as prevention of death at 3% compound concentration treated intravaginally bid for 4 days measured on day 16 post-infection. The class given is functional, organism-based. The gist of the method: as §2
For data set [20], the species on record is Cavia porcellus. The data set is described as follows: Toxicity in albino guinea pig assessed as development of erythema at 3% compound concentration treated intravaginally bid for 4 days. The class given is organism-based. Conditions: in vivo, other, 96 h. The gist of the method: (§3)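 Uninfected control animals received drug ointment intravaginally (topical), twice daily for 4 days, in an amount enough to fill the vagina.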

For data set [21], the species on record is Cavia porcellus. The data set can be described thus: Toxicity in albino guinea pig assessed as death at 3% compound concentration treated intravaginally bid for 4 days. To be noted: in vivo, other, 96 h. Format: organism-based. The gist of the method:
as §3

Data set [22] deals with Human alphaherpesvirus 1. The data set is described as follows: Antiviral activity against Herpes simplex virus 1 assessed as plaque reduction at 1.83 x 10^-5 M by cell-based assay relative to vidarabine. Format: functional. To be noted: Human alphaherpesvirus 1, read-out: INH. The gist of the method:
as §1

The test system of data set [23] is Human alphaherpesvirus 2. The data set is described as follows: Antiviral activity against Herpes simplex virus 2 Magill infected in guinea pig assessed as cured animal at 3% compound concentration treated intravaginally bid for 4 days measured on day 16 post-infection. Format: functional, organism-based. The method in brief: as §2
For data set [24], the species on record is Cavia porcellus. The data set is described as follows: Toxicity in albino guinea pig assessed as occurrence of irritation at 3% compound concentration treated intravaginally bid for 4 days. To be noted: in vivo, other, 96 h. The class given is organism-based.

As a reminder, the solubility is the dissolved amount per volume that the medium holds.

Regarding `CC(C)C(=O)OC[C@H]1O[C@@H](n2cnc3c(N)ncnc32)[C@@H](O)[C@@H]1OC(=O)C(C)C`, in [1] (aqueous, read-out: solubility), the solubility came to 20 µg/mL (≈ 0.0491 mM). Also, the Stability entry on Adenosine deaminase is “Stable”. Also, the figures for the inhibition at 17.5 µM in the data set with Human alphaherpesvirus 1 [2] and with Human alphaherpesvirus 1 [3] were 0% and 90%, respectively.
Regarding `Nc1ncnc2c1ncn2[C@@H]1O[C@H](CO)[C@@H](OC(=O)c2ccccc2)[C@@H]1OC(=O)c1ccccc1`, the solubility in [1] (aqueous, read-out: solubility) is below 10 µg/mL. For the same molecule, the Stability result at Adenosine deaminase was “Stable”. Also, in the data set on Human alphaherpesvirus 1 [4], the inhibition at 54.7 µM worked out at 100%.
For `CCC(=O)O[C@H]1[C@H](O)[C@@H](CO)O[C@H]1n1cnc2c(N)ncnc21`, the solubility result in data set [1] (buffer) is given as “soluble”. Moreover, the Stability entry on Adenosine deaminase is given as “Stable”. The inhibition at 1.8 µM in the data set on Human alphaherpesvirus 1 [5] amounted to 4%; with Human alphaherpesvirus 1 [7], 36%. Further, the inhibition at 17.6 µM in the data set on Human alphaherpesvirus 1 [6] came to 35%; in the data set on Human alphaherpesvirus 1 [8], 88%.
Turning to `CC(C)C(=O)O[C@H]1[C@H](OC(=O)C(C)C)[C@@H](CO)O[C@H]1n1cnc2c(N)ncnc21`, the solubility in [1] (aqueous, read-out: solubility) turned out to be 420 µg/mL (≈ 1.03 mM). Besides, the Stability result at Adenosine deaminase is on record as “Stable”. The inhibition at 5.3 µM came to 0% in the data set with Human alphaherpesvirus 1 [9] and 73% in the data set on Human alphaherpesvirus 1 [11]. The inhibition at 17.1 µM in the data set with Human alphaherpesvirus 1 [10] was found to be 90%.
With `CC(=O)OC[C@H]1O[C@@H](n2cnc3c(N)ncnc32)[C@@H](O)[C@@H]1OC(C)=O`, the solubility in data set [1] (aqueous, read-out: solubility) worked out at 4700 µg/mL (≈ 13.4 mM). In addition, on Adenosine deaminase, the Stability entry is “Stable”. The results for the inhibition at 17.5 µM in the data set on Human alphaherpesvirus 1 [2] and in the data set with Human alphaherpesvirus 1 [3] were 81% and 87%, respectively. The inhibition at 5.4 µM with Human alphaherpesvirus 1 [12] worked out at 79%.
As to `CCC(=O)O[C@H]1[C@H](OC(=O)CC)[C@@H](CO)O[C@H]1n1cnc2c(N)ncnc21`, the solubility in [1] (aqueous, read-out: solubility) amounted to 4500 µg/mL (≈ 11.9 mM). Also, on Adenosine deaminase, the Stability result is recorded as “Stable”. For the same molecule, the inhibition at 18.3 µM worked out at 15% in the data set on Human alphaherpesvirus 1 [13] and 90% in the data set with Human alphaherpesvirus 1 [22]. Further, the result in the data set with Human alphaherpesvirus 2 [14], in the data set with Human alphaherpesvirus 2 [15], in the data set on Human alphaherpesvirus 2 [16], in the data set with Human alphaherpesvirus 2 [17], in the data set with Human alphaherpesvirus 2 [18] and in the data set with Human alphaherpesvirus 2 [19] was Active. Further, the Activity result in the data set filed under Cavia porcellus [20] and in the data set listed under Cavia porcellus [21] was “Toxic” in each case. In addition, the inhibition at 1.8 µM with Human alphaherpesvirus 1 [7] was 60%.
For the molecule `CC(=O)O[C@H]1[C@H](OC(C)=O)[C@@H](CO)O[C@H]1n1cnc2c(N)ncnc21`, the solubility in data set [1] (aqueous, read-out: solubility) stood at 33000 µg/mL (≈ 93.9 mM). Moreover, on Adenosine deaminase, the Stability entry is listed as “Stable”. Also, the inhibition at 17.5 µM came out at 68% with Human alphaherpesvirus 1 [2] and 100% with Human alphaherpesvirus 1 [3]. In addition, the inhibition at 1.8 µM turned out to be 0% with Human alphaherpesvirus 1 [5] and 40% in the data set with Human alphaherpesvirus 1 [7]. Besides, the outcome with Human alphaherpesvirus 2 [14], with Human alphaherpesvirus 2 [23], in the data set on Human alphaherpesvirus 2 [15], with Human alphaherpesvirus 2 [16], in the data set on Human alphaherpesvirus 2 [17] and with Human alphaherpesvirus 2 [18] was Active. Also, the result in the data set with Human alphaherpesvirus 2 [19] was Active. Also, the Activity entry in the data set listed under Cavia porcellus [24] is reported as “Non-toxic”.
